# CHO parental Ca: counter-screen: ATP calcium response change in parental CHO cells. parental CHO-K1, ATP-induced calcium, Fluo-8 fluorescence. inhibition, % at 5.6 µM. 0.63% of 330,000 active. AID 463079;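 active means inhibition above that plate's mean sample inhibition plus 3 SD, cut at about 26% in these data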
#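 Material – parental CHO cells · Reagent – ATP stimulus · Compound – single nominal dose of 5.6 µM per compound · Detection – Fluo-8 fluorescence · Read-out basis – percent inhibition of calcium signal · Controls – ATP-challenged DMSO wells low, unchallenged DMSO wells high · Repeats – no replicates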
# TAAR1 ag: human TAAR1 agonism; CHO RD-HGA16 TAAR1, Fluo-8 calcium fluorescence; vehicle wells 0%, saturating PEA agonist 100%; activation, % at 3 µM; Q96RJ0; 0.99% of 360,000 active; AID 624467;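 active means activation above the mean activation of all test compounds in the run plus 3 SD, cut at about 38% in these data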
#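 Benchmarks: low control DMSO, high control PEA (EC100); System: CHO RD-HGA16 cells carrying human TAAR1 plus Gα16; Detection: Fluo-8 fluorescence, 5 s baseline then 140 s kinetic read; Schedule: 17-24 h plating, Fluo-8 75 min 37 °C, 30 min RT; Read-out basis: % activation from peak over basal fluorescence ratio, DMSO-to-PEA scaled.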
# OX1R antag-1: human HCRTR1 antagonism; O43613; CHO/OX1R cells, Fluo-8 calcium fluorescence, orexin A; inhibition, % at 5 µM; 0.43% of 330,000 active;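 active means inhibition above its plate's threshold, mean inhibition of all tested compounds on the plate plus 3 SD, cut at about 37% in these data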
# Target sequence (O43613 whole entry, looked up): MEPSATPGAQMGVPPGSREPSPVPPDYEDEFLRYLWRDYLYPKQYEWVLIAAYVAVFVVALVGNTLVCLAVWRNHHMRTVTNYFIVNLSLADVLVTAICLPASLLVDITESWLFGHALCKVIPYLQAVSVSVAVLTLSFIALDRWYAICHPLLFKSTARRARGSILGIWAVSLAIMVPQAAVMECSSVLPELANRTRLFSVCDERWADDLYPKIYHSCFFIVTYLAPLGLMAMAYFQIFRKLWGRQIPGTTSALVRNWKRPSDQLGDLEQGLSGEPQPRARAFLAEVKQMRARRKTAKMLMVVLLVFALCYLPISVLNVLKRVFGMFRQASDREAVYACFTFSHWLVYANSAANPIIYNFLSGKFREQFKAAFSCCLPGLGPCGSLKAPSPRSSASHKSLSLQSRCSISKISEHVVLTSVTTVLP
# GalR3 antagonist: blocks the human galanin receptor 3 | HEK293 GalR3-CNG cAMP membrane potential fluorescence; galR3 body fused to GalR1 C-terminus | O60755 | 0.44% of 360,000 active | inhibition, % at 3 µM;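 active means inhibition above the screen-wide average plus 3 SD, cut at about 13% in these data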;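 further: forskolin and galanin both at EC90 stimulate the cells; cAMP rise reported by CNG channel membrane potential dye signal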
# Target sequence (O60755 1-299 limits assumed): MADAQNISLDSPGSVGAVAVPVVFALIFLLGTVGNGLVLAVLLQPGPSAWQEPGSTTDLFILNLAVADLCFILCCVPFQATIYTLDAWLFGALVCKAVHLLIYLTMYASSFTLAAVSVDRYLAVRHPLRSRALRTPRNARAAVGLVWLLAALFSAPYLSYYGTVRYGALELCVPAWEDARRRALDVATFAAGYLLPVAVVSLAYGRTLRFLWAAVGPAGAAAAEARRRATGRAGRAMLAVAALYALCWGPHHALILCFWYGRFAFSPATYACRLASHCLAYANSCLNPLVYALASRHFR
# OX1R antag-2: blocks the human orexin 1 receptor. OX1R-expressing cells, FRET antagonist read-out. O43613. inhibition, % at 6.6 µM. 1.8% of 330,000 active; in the data active means inhibition mostly above about 38%, no sharp cut-off; inactive means mostly below about 40%
# TAAR1 antag: human TAAR1 antagonism; Q96RJ0; CHO RD-HGA16 TAAR1, Fluo-8 calcium fluorescence, antagonist; inhibition, % at 3 µM; 1.5% of 360,000 active; AID 624466;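 active means inhibition above a per-plate cutoff, the mean inhibition of test compounds on that plate plus 3 SD, cut at about 49% in these data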
#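 Test system: hTAAR1-expressing CHO RD-HGA16 cells, Gα16-coupled; Probe or stimulus: EC80 β-phenethylamine stimulus; Compound dosing: single nominal final test compound concentration of 3 µM; Timing: 140 s kinetic read after compound, 140 s after agonist; Signal: Fluo-8 calcium-sensitive fluorescence; Measure: % inhibition of agonist calcium response; Controls: DMSO and EC80 PEA controls.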
# OX1R Ca confirm: confirmation of human orexin 1 receptor antagonists. inhibition, % at 5 µM. AID 492963. CHO/OX1R cells, orexin A calcium Fluo-8 fluorescence. shares compounds with OX1R antag-1. 38% of 1,100 active; in the data active means inhibition above about 29%
# CHO Ca triplic: counter-screen for OX1R antagonists: effect in parental CHO cells; AID 492965; 9.3% of 1,100 active; shares compounds with OX1R antag-1; inhibition, % at 5.6 µM; parental CHO-K1, ATP-induced calcium, Fluo-8 fluorescence;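 active means inhibition above a per-plate limit, the mean inhibition of that plate's test compounds plus 3 SD, cut at about 25% in these data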
# Hits are given with their value; i = inactive; nt = no result given. Most compounds without a hit are left out; they make up all but 4.3% or so of the library.
SMILES,CHO parental Ca,TAAR1 ag,OX1R antag-1,GalR3 antagonist,OX1R antag-2,TAAR1 antag,OX1R Ca confirm,CHO Ca triplic
O=C(Cn1ncc(Cl)c(Cl)c1=O)c1ccc(Cl)cc1,i,i,i,i,i,i,42.7,30.7
N#CCC(CNc1ncc(C(F)(F)F)cc1Cl)OC(=O)c1c(F)cccc1F (stereo not drawn),i,i,i,i,i,i,i,i
Cc1cccc(NS(=O)(=O)c2cc3c4c(c2)C(C)C(=O)N4CCC3)c1 (stereo not drawn),i,i,i,i,i,i,i,i
COc1ccccc1OCC(=O)NNC(=O)C1CCN(c2ncnc3sc(C)c(C)c23)CC1,i,i,i,i,i,i,nt,nt
O=[N+]([O-])c1ccc2n[nH]nc2c1,i,i,i,i,i,i,nt,nt
O=C(Cc1ccccc1)Nc1ncnc2c1C(c1ccccc1)c1c(ccc3ccccc13)O2 (stereo not drawn),i,i,i,i,i,i,nt,nt
COC(=O)c1ccc2c(c1)C(C)(C)C(/C=C/c1ccc(O)cc1)=[N+]2C,i,i,i,i,i,i,65.9,52.5
C[C@@H]1CN([C@@H](C)CO)C(=O)c2cccc(NC(=O)Nc3ccc(F)cc3)c2O[C@@H]1CN(C)Cc1ccc(Oc2ccccc2)cc1,i,i,52.5,i,i,i,62.0,i
CCN(CC)CCNC(=O)C1CCN(S(=O)(=O)c2c(C)noc2/C=C/c2ccccc2F)CC1,i,i,i,i,i,i,nt,nt
CCOc1cccc(-c2c(C(=O)N/N=C/c3c(F)cccc3Cl)nnn2-c2nonc2N)c1,i,i,i,i,i,i,35,i
CCc1nc2ccc(C(=O)N(CC)CCN(C)C)cn2c1N(C)C(=O)C1CCCCC1,nt,i,nt,i,nt,i,nt,nt
CCC(C)NCC(=O)Nc1cc(S(=O)(=O)N(CC)c2ccccc2)ccc1Cl (stereo not drawn),i,i,i,i,i,i,nt,nt
COc1cc(S(=O)(=O)N(CCc2ccccc2)Cc2cccs2)ccc1-n1cnnn1,i,i,52,i,i,i,i,i
COc1cc(N)c(C(O)c2nccc3cc(OC)c(OC)cc23)cc1OC (stereo not drawn),i,i,i,i,i,i,nt,nt
CN1C2CCC1/C(=C/c1cccn1C)C(=O)/C2=C\c1cccn1C,i,i,i,i,i,i,i,i
COc1ccc([C@H]2C[C@H](O)[C@@H](n3cc(-c4ccc(F)cc4)nn3)CN2C(=O)c2cccs2)cc1,nt,i,nt,i,nt,i,nt,nt
CC12CCC3c4ccc(O)cc4CCC3C1CC(=NO)C2O (stereo not drawn),nt,i,nt,i,nt,i,nt,nt
CC(=O)c1ccc(NC(=O)C(C)O/N=C(\N)c2ccccc2)cc1 (stereo not drawn),i,i,i,i,i,i,nt,nt
CSc1cccc(NC(=O)CN(c2cc(C)ccc2C)S(C)(=O)=O)c1,i,i,i,i,i,i,i,i
Cc1ncoc1C(=O)Nc1nccs1,i,i,i,i,i,i,nt,nt
Cc1cc(OCC(=O)Nc2cccc(S(=O)(=O)N3CCCC3)c2)ccc1Cl,nt,i,nt,i,nt,i,nt,nt
CCCn1c(N)c(C(=O)CSc2nc3ccccc3s2)c(=O)[nH]c1=O,i,i,44.6,i,i,i,i,i
CCn1c(=O)c(C(=O)Nc2ccccc2)c(O)c2ccccc21,i,i,i,i,i,i,nt,nt
COC(=O)c1ccc(NC(=S)NNC(=O)c2ccccc2)cc1,i,i,i,i,i,i,i,i
CC(C)N(CCc1ccncc1)C(=S)Nc1ccc(F)c(Cl)c1,i,i,i,i,i,i,i,i
SMILES,CHO parental Ca,TAAR1 ag,OX1R antag-1,GalR3 antagonist,OX1R antag-2,TAAR1 antag,OX1R Ca confirm,CHO Ca triplic
CC(=NO)c1ccc2c(c1)Cc1cc([N+](=O)[O-])ccc1-2,nt,i,nt,i,nt,i,nt,nt
CS(=O)(=O)NCCCNc1ccc(C(F)(F)F)cc1[N+](=O)[O-],i,i,i,i,i,i,nt,nt
O=C(C1CCN(c2ncnc3c2nc2n3CCCCC2)CC1)N1CCN(c2cccc(Cl)c2)CC1,i,i,i,i,i,63,i,i
Fc1ccc(NC(=S)Nc2ccc(F)c(Cl)c2)cc1Cl,i,nt,i,nt,i,nt,37,61
O=C(NCc1ccccc1)C(c1ccc(-c2ccccc2)cc1)n1c(=O)c(-c2cc3ccccc3[nH]2)nc2ccccc21 (stereo not drawn),nt,i,nt,i,nt,i,nt,nt
CCOc1ccccc1C(=O)NCC(=O)N1CCC(C)CC1,i,i,i,i,i,i,nt,nt
CC1(C(=O)Nc2cnc3ccccc3c2)CCN1Cc1ccccc1Cl (stereo not drawn),nt,i,nt,i,nt,i,nt,nt
CCCN1C(=O)/C(=C/c2ccc(N3CCOCC3)cc2)NC1=S,i,53.9,i,i,i,i,i,i
C[C@@H]1CN([C@@H](C)CO)C(=O)CCCn2cc(nn2)CO[C@H]1CN(C)S(=O)(=O)c1ccc2ccccc2c1,nt,i,nt,i,nt,i,nt,nt
O=C(COC(=O)C1CC1)NCc1ccc(Cl)cc1Cl,i,i,i,i,i,i,nt,nt
NC(=O)c1ccc(N2CCNC(=O)C2)c([N+](=O)[O-])c1,i,i,i,i,i,i,nt,nt
O=C(CSCc1ccc(Cl)cc1)N/N=C/c1ccc(OCC(=O)Nc2ccccc2)cc1,i,i,i,i,i,57.1,i,i
COC(=O)C1=C(C)N(Cc2ccccc2)C(=NCc2ccccc2)N[C@H]1c1cccc(F)c1,i,i,i,i,i,i,33.3,i
Cc1nn(-c2ccccc2)c(C)c1/C=N/NC(=O)c1cc(-c2cccs2)[nH]n1,i,i,i,i,i,i,65.0,i
O=C(c1n[nH]c2ccccc12)N1CCN(S(=O)(=O)c2ccccc2)CC1,i,i,i,i,i,i,nt,nt
O=C(CSCc1cccc(CSCC(=O)Nc2ccc3ccccc3c2)n1)Nc1ccc2ccccc2c1,i,i,i,i,i,i,31,i
Cc1ccc(O)c(NC(=O)c2noc3c2CCc2ccccc2-3)c1,i,i,i,i,i,i,i,i
COc1cc(OC)cc(C(=O)N(Cc2cc3cc(C)ccc3[nH]c2=O)C(C)C)c1,i,i,i,i,i,i,nt,nt
O=[N+]([O-])c1ccc(NN=Cc2cccc(O)c2)nc1,nt,i,nt,i,nt,i,nt,nt
Cc1ccc(C)n1-c1nn(S(=O)(=O)c2cccc3cccnc23)c2cccc(F)c12,i,i,38.7,i,i,i,29.6,i
Fc1cccc(CCN2CCNC[C@@H]2c2ccccc2)c1,i,i,i,i,i,i,nt,nt
CC(C)(C)[C@@H]1CCC(=O)N(CC[C@H](Sc2ccc(Br)cc2)c2ccccc2)CC1,i,i,i,i,i,i,nt,nt
CC(OC(=O)Cc1c(F)cccc1Cl)C(=O)NC1CCCCC1C (stereo not drawn),i,i,i,i,i,i,nt,nt
